pIC50: −log10 of the molar value.
Experiments:
[1] = tested on: HL-60; experiment: Trypan blue exclusion assay (TB) was carried out for 48 hr and the in vitro ID50 value was evaluated in the HL-60 leukemic cell system (n=1); assay type: functional, Homo sapiens; conditions: read-out: ID50 (the source's name)
In short: (§1)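 HL-60 human promyelocytic leukemia cells were grown in suspension in RPMI 1640 with 10% heat-inactivated FBS, penicillin/streptomycin, 2 mM L-glutamine and 0.22% NaHCO3 at 37 °C under 5% CO2. Cells at 5 × 10^5/mL were exposed to various inhibitor concentrations diluted from ethanol stocks into medium for 48 h. Trypan blue in PBS was then added and viable cells were counted by hemocytometer. Triplicate determinations; values in μM.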

[2] = tested on: HL-60; experiment: Standard thymidine incorporation assay (TdR) was carried out for 48 hr and involved a 24-h pulse of [3H]- thymidine (n=2) and ID50 value was evaluated; assay type: functional; conditions: Homo sapiens, read-out: ID50 (the source's name)
In short: (§2)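 HL-60 human promyelocytic leukemia cells in RPMI 1640 with 10% heat-inactivated FBS, 37 °C, 5% CO2. Log-phase cells seeded at 5 × 10^4/well with inhibitor dilutions from ethanol stocks (1 or 10 mg/mL). At 24 h, pulsed with 1.0 μCi [methyl-3H]thymidine (6.7 Ci/mmol) for a further 24 h. Harvested onto glass fiber filters and counted by liquid scintillation as % of control. Quadruplicate determinations. Values in μM.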

[3] = tested on: HL-60; experiment: Trypan blue exclusion assay (TB) was carried out for 48 h and the in vitro ID50 value was evaluated in the HL-60 leukemic cell system (n=3); assay type: functional; conditions: Homo sapiens, HL-60, 48 h; read-out: ID50 (the source's name); in short: as §1
[4] = tested on: HL-60; experiment: Standard thymidine incorporation assay (TdR) was carried out for 48 hr and involved a 24-h pulse of [3H]- thymidine (n=3) and ID50 value was evaluated; assay type: functional; conditions: Homo sapiens, read-out: ID50 (the source's name); in short: as §2
[5] = tested on: HL-60; experiment: Trypan blue exclusion assay (TB) was carried out for 48 hr and the in vitro ID50 value was evaluated in the HL-60 leukemic cell system (n=4); assay type: functional; conditions: Homo sapiens, HL-60, 48 h; read-out: ID50 (the source's name); in short: as §1
[6] = tested on: HL-60; experiment: Standard thymidine incorporation assay (TdR) was carried out for 48 hr and involved a 24-h pulse of [3H]- thymidine (n=5) and ID50 value was evaluated; assay type: functional; conditions: Homo sapiens, read-out: ID50 (the source's name); in short: as §2
[7] = tested on: HL-60; experiment: Standard thymidine incorporation assay (TdR) was carried out for 48 hr with an 8 hr pulse of [3H]- thymidine (TdR8) (n=5) and ID50 value was evaluated; assay type: functional; conditions: Homo sapiens, read-out: ID50 (the source's name)
In short: (§3)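 HL-60 leukemia suspension cultures grown in RPMI 1640/10% FBS at 37 °C, 5% CO2. Cells seeded at 5 × 10^4/well with inhibitors diluted from ethanol stocks. 48-h exposure, with 1.0 μCi [methyl-3H]thymidine (6.7 Ci/mmol) added for the last 8 h. Filter-harvested cells counted by liquid scintillation, uptake expressed as percent of control. Quadruplicate determinations. Results in μM.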

[8] = tested on: HL-60; experiment: Standard thymidine incorporation assay (TdR) was carried out for 48 hr with an 8 hr pulse of [3H]- thymidine (TdR8) (n=4) and ID50 value was evaluated; assay type: functional; conditions: Homo sapiens, read-out: ID50 (the source's name); in short: as §3
[9] = tested on: HL-60; experiment: Standard thymidine incorporation assay (TdR) was carried out for 48 hr and involved a 24-h pulse of [3H]- thymidine (n=1) and ID50 value was evaluated; assay type: functional; conditions: Homo sapiens, read-out: ID50 (the source's name); in short: as §2
[10] = tested on: HL-60; experiment: Standard thymidine incorporation assay (TdR) was carried out for 48 hr with an 8 hr pulse of [3H]- thymidine (TdR8) (n=6) and ID50 value was evaluated; assay type: functional; conditions: Homo sapiens, read-out: ID50 (the source's name); in short: as §3
[11] = tested on: HL-60; experiment: Standard thymidine incorporation assay (TdR) was carried out for 48 hr with an 8 hr pulse of [3H]- thymidine (TdR8) (n=3) and ID50 value was evaluated; assay type: functional; conditions: Homo sapiens, read-out: ID50 (the source's name); in short: as §3
[12] = tested on: HL-60; experiment: Standard thymidine incorporation assay (TdR) was carried out for 48 hr with an 8 hr pulse of [3H]- thymidine (TdR8) (n=1) and ID50 value was evaluated; assay type: functional; conditions: Homo sapiens, read-out: ID50 (the source's name); in short: as §3
[13] = tested on: HL-60; experiment: Standard thymidine incorporation assay (TdR) was carried out for 48 hr with an 8 hr pulse of [3H]- thymidine (TdR8) (n=16) and ID50 value was evaluated; assay type: functional; conditions: Homo sapiens, read-out: ID50 (the source's name); in short: as §3
[14] = tested on: HL-60; experiment: Trypan blue exclusion assay (TB) was carried out for 48 hr and the in vitro ID50 value was evaluated in the HL-60 leukemic cell system (n=33); assay type: functional; conditions: Homo sapiens, HL-60, 48 h; read-out: ID50 (the source's name); in short: as §1
[15] = tested on: HL-60; experiment: Standard thymidine incorporation assay (TdR) was carried out for 48 hr and involved a 24-h pulse of [3H]- thymidine (n=21) and ID50 value was evaluated; assay type: functional; conditions: Homo sapiens, read-out: ID50 (the source's name); in short: as §2
[16] = tested on: HL-60; experiment: Trypan blue exclusion assay (TB) was carried out for 48 hr and the in vitro ID50 value was evaluated in the HL-60 leukemic cell system (n=2); assay type: functional; conditions: Homo sapiens, HL-60, 48 h; read-out: ID50 (the source's name); in short: as §1

CCCCCCCCCCCCCCCCSCC(COP(=O)(O)OCC[N+](CC)(CC)CC)OCC (stereo not given) was tested, and the pIC50 ([1]; Homo sapiens, HL-60, 48 h) was 5.48.

With CCCCCCCCCCCCCCC(CSCC(COP(=O)([O-])OCC[N+](C)(C)C)OCC)OC (stereo not given) the pIC50 [2] was 5.61 and the pIC50 [3] was 5.47.

With CCCCCCCCCCCCCCCCOCC(COP(=O)([O-])OCC[n+]1ccccc1)OCC (stereo not given) the pIC50 ([1]; Homo sapiens, HL-60, 48 h) was 5.58 and the pIC50 [4] was 5.59.

With CCCCCCCCCCCCCCCCCCOCC(C[N+]1(C)CCC(O)CC1)OCC (stereo not given) the pIC50 [2] was 5.37.

Molecule CCCCCCCCCCCCCCCCCC(=O)NCC(COP(=O)([O-])OCC[N+](C)(C)C)OCC (stereo not given) has a pIC50 [5] of 5.79 and a pIC50 [6] of 5.48.

Molecule CCCCCCCCCCCCCCCCOCC(C[S+](C)CCO)OC (stereo not given) has a pIC50 [7] of 5.69, a pIC50 [4] of 5.70 and a pIC50 [3] of 5.60.

With CCCCCCCCCCCCCCCCCC(=O)NCCCOP(=O)([O-])OCC[N+](C)(C)C the pIC50 [4] was 5.22 and the pIC50 [3] was 5.26.

Work on CCCCCCCCCCCCCCCCSCC(C[n+]1ccsc1)OC (stereo not given) yielded a pIC50 [2] of 5.14 and a pIC50 ([1]; Homo sapiens, HL-60, 48 h) of 5.06.

CCCCCCCCCCCCCCCCCCOCC(COP(=O)([O-])OCC[N+](C)(C)Cc1ccccc1)OCC (stereo not given) was tested, and the pIC50 ([1]; Homo sapiens, HL-60, 48 h) was 5.44.

In the case of CCCCCCCCCCCCCCCCOCC(C[n+]1cccc(CO)c1)OC (stereo not given), the pIC50 [2] was 5.77, the pIC50 [8] was 6.07 and the pIC50 [5] was 5.97.

Work on CCCCCCCCCCCCCCCCSCC[N+](C)(C)CCO yielded a pIC50 [9] of 5.40.

CCCCCCCCCCCCCCCCSCC(COP(=O)([O-])OCC[N+](C)(C)C)OCC (stereo in doubt; 5) gave a pIC50 [1] of 5.17.

Work on CCCCCCCCCCCCCCCCSCC(COC)C[N+](C)(C)C (stereo not given) yielded a pIC50 [9] of 5.45.

CCCCCCCCCCCCCCCCSCC(C[N+](C)(C)CC(O)CO)OC (stereo not given) showed a pIC50 [10] of 5.72, a pIC50 [6] of 5.52 and a pIC50 [3] of 5.44.

Work on CCCCCCCCOCC(C[N+](C)(C)C)OC (stereo not given) yielded a pIC50 [11] of 4.57 and a pIC50 [3] of 4.67.

Work on CCCCCCCCCCCCCCCCSCC(C[N+]1(C)CCCC1)OCC (stereo not given) yielded a pIC50 [12] of 5.72 and a pIC50 [9] of 5.68.

CCCCCCCCCCCCCCCCCCOCC(COP(=O)([O-])OCC[N+](C)(C)C)OC (stereo not given) [EDELFOSINE] showed a pIC50 [13] of 5.62, a pIC50 [14] of 5.61 and a pIC50 [15] of 5.62.

CCCCCCCCCCCCCCCCOCC(COP(=O)([O-])OCC[N+](C)(C)C)(OC)OC showed a pIC50 ([1]; Homo sapiens, HL-60, 48 h) of 5.47.

CCCCCCCCCCCCCCCCCC(=O)NCC(COP(=O)([O-])OCC[N+](C)(C)C)OCCCCCCCCCCCCCC (stereo not given) was tested, and the pIC50 [4] was less than 4.00.

With CCCCCCCCCCCCCCCCCCSCC(C)(COP(=O)([O-])OCC[N+](C)(C)C)OCC (stereo not given) the pIC50 [16] was 5.42.

— ChEMBL document CHEMBL1126734, “Synthesis of phosphocholine and quaternary amine ether lipids and evaluation of in vitro antineoplastic activity” (1993)
